Experimental data published in PubChem BioAssay AID623937 (The Scripps Research Institute Molecular Screening Center, 2012).
Several values for one entry are separate records, joined by “and”; a condition that tells them apart may be missing. Equal values may be shown once. Activity calls are given as the source filed them.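 Rule for the calls: active = Chi band cutting by RecBCD reduced more than twofold versus the solvent-only control; inactive = reduction of twofold or less versus solvent-only control.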

Target: RecBCD enzyme subunit RecC (Escherichia coli (strain K12)) + RecBCD enzyme subunit RecB (Escherichia coli (strain K12)) (UniProt P07648+P08394)
Sequence (P07648 whole entry, looked up): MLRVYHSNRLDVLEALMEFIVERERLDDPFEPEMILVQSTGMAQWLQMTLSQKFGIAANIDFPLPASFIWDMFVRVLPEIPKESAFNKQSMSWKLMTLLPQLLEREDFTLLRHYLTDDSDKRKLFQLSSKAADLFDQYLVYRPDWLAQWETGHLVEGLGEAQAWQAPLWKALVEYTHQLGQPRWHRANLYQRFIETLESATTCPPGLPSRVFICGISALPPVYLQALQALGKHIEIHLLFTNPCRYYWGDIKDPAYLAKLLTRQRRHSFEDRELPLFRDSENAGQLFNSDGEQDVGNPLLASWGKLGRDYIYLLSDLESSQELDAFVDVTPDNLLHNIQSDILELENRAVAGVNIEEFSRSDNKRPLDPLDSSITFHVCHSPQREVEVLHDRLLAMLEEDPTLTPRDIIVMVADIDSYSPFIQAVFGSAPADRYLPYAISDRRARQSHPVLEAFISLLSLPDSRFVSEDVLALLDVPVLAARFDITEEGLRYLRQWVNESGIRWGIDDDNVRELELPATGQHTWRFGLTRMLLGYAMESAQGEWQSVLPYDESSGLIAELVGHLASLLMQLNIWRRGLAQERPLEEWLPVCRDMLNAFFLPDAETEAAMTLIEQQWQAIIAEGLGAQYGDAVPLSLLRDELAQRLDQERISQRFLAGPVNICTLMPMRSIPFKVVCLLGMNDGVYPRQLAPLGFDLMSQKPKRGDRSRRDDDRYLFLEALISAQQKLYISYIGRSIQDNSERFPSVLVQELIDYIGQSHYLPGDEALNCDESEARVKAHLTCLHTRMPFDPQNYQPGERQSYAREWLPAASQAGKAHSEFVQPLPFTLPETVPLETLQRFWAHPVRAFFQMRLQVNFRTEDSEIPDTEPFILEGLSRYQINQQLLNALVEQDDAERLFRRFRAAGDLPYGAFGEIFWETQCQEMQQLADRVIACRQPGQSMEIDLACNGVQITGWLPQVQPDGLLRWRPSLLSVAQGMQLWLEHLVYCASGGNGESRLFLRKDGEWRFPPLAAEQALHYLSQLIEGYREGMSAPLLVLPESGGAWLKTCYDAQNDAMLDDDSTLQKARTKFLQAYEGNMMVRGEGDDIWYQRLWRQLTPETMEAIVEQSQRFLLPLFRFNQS
Sequence (P08394 whole entry, looked up): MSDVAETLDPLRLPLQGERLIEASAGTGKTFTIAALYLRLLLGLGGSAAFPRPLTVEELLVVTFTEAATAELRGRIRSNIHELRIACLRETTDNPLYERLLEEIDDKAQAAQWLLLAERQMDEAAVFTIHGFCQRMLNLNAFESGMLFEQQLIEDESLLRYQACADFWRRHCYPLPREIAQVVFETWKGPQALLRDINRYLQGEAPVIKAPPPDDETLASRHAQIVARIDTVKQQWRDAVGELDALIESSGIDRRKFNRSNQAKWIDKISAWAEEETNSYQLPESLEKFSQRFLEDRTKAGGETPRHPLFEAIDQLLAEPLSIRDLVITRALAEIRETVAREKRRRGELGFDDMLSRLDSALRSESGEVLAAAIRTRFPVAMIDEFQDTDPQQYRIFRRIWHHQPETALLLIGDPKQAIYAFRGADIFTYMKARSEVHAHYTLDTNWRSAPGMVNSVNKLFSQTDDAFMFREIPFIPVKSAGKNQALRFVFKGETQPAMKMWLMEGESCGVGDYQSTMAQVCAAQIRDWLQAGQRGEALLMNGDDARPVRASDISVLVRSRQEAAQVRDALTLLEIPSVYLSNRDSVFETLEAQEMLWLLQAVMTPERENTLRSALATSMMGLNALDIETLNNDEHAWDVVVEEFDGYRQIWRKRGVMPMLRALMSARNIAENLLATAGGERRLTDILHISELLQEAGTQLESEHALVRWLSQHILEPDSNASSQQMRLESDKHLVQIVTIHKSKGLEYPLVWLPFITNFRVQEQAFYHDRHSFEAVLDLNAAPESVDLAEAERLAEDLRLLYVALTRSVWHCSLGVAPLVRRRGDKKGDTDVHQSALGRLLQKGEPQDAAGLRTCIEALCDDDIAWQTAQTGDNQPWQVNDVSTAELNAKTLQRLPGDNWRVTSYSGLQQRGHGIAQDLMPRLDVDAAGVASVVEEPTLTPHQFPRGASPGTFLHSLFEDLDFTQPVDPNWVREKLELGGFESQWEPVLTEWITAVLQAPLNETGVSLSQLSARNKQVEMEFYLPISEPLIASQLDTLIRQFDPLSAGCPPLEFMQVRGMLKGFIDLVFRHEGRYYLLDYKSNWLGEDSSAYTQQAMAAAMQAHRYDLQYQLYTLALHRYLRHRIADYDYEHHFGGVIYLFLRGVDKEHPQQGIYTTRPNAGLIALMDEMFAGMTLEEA
Experiment: inhibition of Chi-specific DNA cleavage by RecBCD – biochemical, radioactive gel readout, single concentration, counter-screen for AddAB inhibitor project, late-stage follow-up (AID 623937)
Conditions: purified RecBCD, 32P DNA gel autoradiography, at 50 µM
How it was run: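 assay system = purified E. coli RecBCD helicase-nuclease enzyme | input = RecBCD enzyme at 0.15 nM | medium = reaction mix containing 5 mM ATP | probe or stimulus = 0.1 nM labeled Chi+F linear DNA | times = enzyme reaction for 1 min at 37 °C | technique = Agarose gel of DNA products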

fold reduction of Chi cutting | SMILES
< 2 (inactive) | CCn1cc(C(=O)O)c(=O)c2cnc(N3CCN(C(=S)NCc4ccccc4)CC3)nc21
< 2 (inactive) | Cc1cccnc1NC(=O)c1ccc([N+](=O)[O-])o1
> 2 | CCn1cc(C(=O)O)c(=O)c2cnc(N3CCN(C(=S)NC4CC5CCC4C5)CC3)nc21 (stereo not drawn)
< 2 (inactive) | CCn1cc(C(=O)O)c(=O)c2cnc(N3CCN(C(=S)NC)CC3)nc21
< 2 (inactive) | Cc1sc(NC(=O)c2ccc(Br)o2)c(C#N)c1C
< 2 (inactive) | N#Cc1c(NC(=O)c2ccc(-c3ccccc3[N+](=O)[O-])o2)sc2c1CCCC2
> 2 | CCn1cc(C(=O)O)c(=O)c2cnc(N3CCN(C(=S)Nc4ccc5c(c4)OCCO5)CC3)nc21
< 2 (inactive) | N#Cc1c(NC(=O)c2ccc([N+](=O)[O-])o2)sc2c1CCCC2
> 2 | N#Cc1c(NC(=O)c2ccccc2C(=O)O)sc2c1CCCC2
< 2 (inactive) | CCn1cc(C(=O)O)c(=O)c2cnc(N3CCN(C(=S)NC(C)c4ccccc4)CC3)nc21 (stereo not drawn)
> 2 | Nc1c(NC(=O)c2ccc([N+](=O)[O-])o2)sc2c1CCCC2
< 2 (inactive) | CCn1cc(C(=O)O)c(=O)c2cnc(N3CCN(C(=S)Nc4ccccc4C)CC3)nc21
> 2 | CCn1cc(C(=O)O)c(=O)c2cnc(N3CCN(C(=S)Nc4ccc(F)cc4)CC3)nc21
> 2 | CCn1cc(C(=O)O)c(=O)c2cnc(N3CCN(C(=S)NC(=O)c4cccc(C)c4)CC3)nc21
> 2 | N#Cc1c(NC(=O)c2ccc([N+](=O)[O-])o2)sc2c1CCC2
> 2 | O=C(Nc1cccc(NC(=O)c2ccccc2Cl)c1)c1ccc([N+](=O)[O-])o1
< 2 (inactive) | CCn1cc(C(=O)O)c(=O)c2cnc(N3CCN(C(=S)NC(=O)c4ccccc4Cl)CC3)nc21
< 2 (inactive) | N#Cc1c(NC(=O)c2cnccn2)sc2c1CCCC2
< 2 (inactive) | CCn1cc(C(=O)O)c(=O)c2cnc(N3CCN(C(=S)NC(=O)c4ccco4)CC3)nc21
< 2 (inactive) | CCn1cc(C(=O)O)c(=O)c2cnc(N3CCN(C(=S)Nc4ccccc4F)CC3)nc21
< 2 (inactive) | C=CCn1c(Sc2ncc([N+](=O)[O-])s2)n[nH]c1=O
< 2 (inactive) | O=C(NCc1cccnc1)c1ccc([N+](=O)[O-])o1
< 2 (inactive) | CC1CCc2c(sc(NC(=O)c3ccc([N+](=O)[O-])o3)c2C#N)C1 (stereo not drawn)
> 2 | CCn1cc(C(=O)O)c(=O)c2cnc(N3CCN(C(=S)Nc4ccccc4Cl)CC3)nc21

fold reduction of Chi cutting | SMILES
< 2 (inactive) | CC(=O)Nc1ccc2nc(NC(=O)c3ccc([N+](=O)[O-])o3)sc2c1
> 2 | Cc1ccc2nc(/C(C#N)=C\c3ccc([N+](=O)[O-])o3)[nH]c2c1
< 2 (inactive) | O=C(OCC(=O)c1cccs1)c1ccc([N+](=O)[O-])o1
< 2 (inactive) | N#Cc1c(NC(=O)c2ccco2)sc2c1CCC2
> 2 | N#Cc1c(NC(=O)c2cccc(F)c2)sc2c1CCCC2
< 2 (inactive) | CCn1cc(C(=O)O)c(=O)c2cnc(N3CCN(C(=S)NC(=O)c4cccnc4)CC3)nc21
> 2 | CCn1cc(C(=O)O)c(=O)c2cnc(N3CCN(C(=S)Nc4ccccc4)CC3)nc21
< 2 (inactive) | CCn1cc(C(=O)O)c(=O)c2cnc(N3CCN(C(=S)Nc4ccc(Cl)cc4)CC3)nc21
< 2 (inactive) | Cc1ccc(C(=O)Nc2sc3c(c2C#N)CCC3)o1
< 2 (inactive) | Cc1ccc(C(=O)Nc2sc3c(c2C#N)CCCCC3)o1
< 2 (inactive) | NC(=O)c1ccsc1NC(=O)COC(=O)c1ccc([N+](=O)[O-])o1
< 2 (inactive) | CC1(C)Cc2c(sc(NC(=O)c3ccco3)c2C#N)CO1
> 2 | O=C(Nc1ncccn1)c1ccc([N+](=O)[O-])o1
< 2 (inactive) | O=C(Nc1ccc(N2CCOCC2)cc1)c1ccc([N+](=O)[O-])o1
> 2 and < 2 (inactive) | CCn1cc(C(=O)O)c(=O)c2cnc(N3CCN(C(=S)Nc4ccccc4C(F)(F)F)CC3)nc21
> 2 | CC1CCc2c(sc(NC(=O)c3ccc([N+](=O)[O-])o3)c2N)C1 (stereo not drawn)
< 2 (inactive) | CCn1cc(C(=O)O)c(=O)c2cnc(N3CCNCC3)nc21
> 2 | CCn1cc(C(=O)O)c(=O)c2cnc(N3CCN(C(=O)Nc4ccccc4)CC3)nc21
< 2 (inactive) | CCn1cc(C(=O)O)c(=O)c2cnc(N3CCN(C(=S)Nc4ccccc4OC)CC3)nc21
< 2 (inactive) | N#Cc1c(NC(=O)C2CC=CCC2C(=O)O)sc2c1CCC2 (stereo not drawn)
< 2 (inactive) | N#Cc1c(NC(=O)c2ccccc2)sc2c1CCC2
< 2 (inactive) | CCn1cc(C(=O)O)c(=O)c2cnc(N3CCN(C(=S)Nc4ccc5c(c4)OCO5)CC3)nc21
< 2 (inactive) | C=CCNC(=S)N1CCN(c2ncc3c(=O)c(C(=O)O)cn(CC)c3n2)CC1
< 2 (inactive) | CCn1cc(C(=O)O)c(=O)c2cnc(N3CCN(C(=S)Nc4cccc(C(F)(F)F)c4)CC3)nc21
